# Assay outcomes: PubChem, several laboratories
# Only some compounds are listed: those with a hit (about 4% of all), similar ones and a draw of the others.
# DAGLB inhibitor: diacylglycerol lipase beta (human) inhibition. HEK293T DAGLB membrane lysate, EnzChek fluorogenic substrate. inhibition, % at 5.17 µM. 0.059% of 340,000 active. AID 504411; in the data active means inhibition above about 34%;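 further: 0% = enzyme with vehicle and 100% = wells lacking enzyme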
# MPTP block: blocks calcium-induced mitochondrial swelling; isolated mouse mitochondria, Ca2+ swelling absorbance, 30 min; AID 602449; 1.4% of 360,000 active; inhibition, % at 10 µM;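 active means inhibition of 50% or more, scaled per plate between neutral and stimulator controls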;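 further: 0% = DMSO wells given calcium and 100% = 1 mM EGTA wells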
# TAAR1 agonist: agonists of human TAAR1; CHO RD-HGA16 TAAR1, Fluo-8 calcium fluorescence; vehicle wells 0%, saturating PEA agonist 100%; activation, % at 3 µM; 0.99% of 360,000 active; AID 624467;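 active means activation above the mean activation of all test compounds in the run plus 3 SD, cut at about 38% in these data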
# Target sequence (Q96RJ0 whole entry, looked up): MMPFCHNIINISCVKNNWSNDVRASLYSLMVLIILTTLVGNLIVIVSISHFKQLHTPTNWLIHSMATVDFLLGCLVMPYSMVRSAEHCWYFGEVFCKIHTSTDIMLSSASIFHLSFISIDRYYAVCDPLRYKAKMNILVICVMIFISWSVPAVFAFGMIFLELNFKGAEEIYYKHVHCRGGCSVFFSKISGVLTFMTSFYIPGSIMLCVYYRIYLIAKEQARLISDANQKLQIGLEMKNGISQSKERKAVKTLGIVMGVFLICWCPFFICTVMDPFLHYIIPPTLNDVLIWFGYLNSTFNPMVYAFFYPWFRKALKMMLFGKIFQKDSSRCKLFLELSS
#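 Benchmarks: low control DMSO, high control PEA (EC100); System: CHO RD-HGA16 cells carrying human TAAR1 plus Gα16; Detection: Fluo-8 fluorescence, 5 s baseline then 140 s kinetic read; Schedule: 17-24 h plating, Fluo-8 75 min 37 °C, 30 min RT; Read-out basis: % activation from peak over basal fluorescence ratio, DMSO-to-PEA scaled.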
# GPR7 antag: blocks human GPR7 receptor signaling; 1.1% of 290,000 active; inhibition, % at 4.4 µM; GPR7-expressing cells, fluorescence antagonist assay; P48145; in the data active means inhibition above about 16%, passing the limit was not always enough;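 further: cells stimulated with the agonist NPW; 0% = agonist with vehicle and 100% = vehicle without agonist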
# Target sequence (P48145 whole entry, looked up): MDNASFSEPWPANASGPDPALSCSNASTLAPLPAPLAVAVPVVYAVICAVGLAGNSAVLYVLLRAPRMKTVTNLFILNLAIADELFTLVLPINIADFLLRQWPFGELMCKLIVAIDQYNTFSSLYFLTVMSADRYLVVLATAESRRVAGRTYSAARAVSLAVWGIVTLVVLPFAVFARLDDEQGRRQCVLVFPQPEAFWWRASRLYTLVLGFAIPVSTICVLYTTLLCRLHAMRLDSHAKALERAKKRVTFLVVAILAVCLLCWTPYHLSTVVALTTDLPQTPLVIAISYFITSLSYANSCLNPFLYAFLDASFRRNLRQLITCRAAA
# TAAR1 antagonist: antagonists of human TAAR1 | CHO RD-HGA16 TAAR1, Fluo-8 calcium fluorescence, antagonist | inhibition, % at 3 µM | 1.5% of 360,000 active;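 active means inhibition above a per-plate cutoff, the mean inhibition of test compounds on that plate plus 3 SD, cut at about 49% in these data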;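 further: 0% = DMSO plus EC80 beta-PEA response and 100% = DMSO alone without agonist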
#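 Test system: RD-HGA16 CHO cells with stable hTAAR1 and Gα16 / Probe or stimulus: EC80 β-phenethylamine stimulus / Times: seeding 17-24 h prior, 75-min 37 °C, 30-min RT dye loading / Detection: Fluo-8 calcium-sensitive fluorescence / Read-out basis: % inhibition scaled between DMSO and EC80 PEA controls / Repeats: singlicate, one well per test compound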
# nonsel antag count: counter-screen for TAAR1 antagonists: nonselective antagonists | shares compounds with TAAR1 antagonist | counterscreen cell line, calcium fluorescence, antagonist mode | inhibition, % at 3 µM | 77% of 2,400 active; in the data active means inhibition above about 22%;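 further: CHO-Ga16 host cells stimulated with ATP at an EC80 level; 0% = agonist EC80 plus vehicle and 100% = vehicle without agonist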
# TAAR1 antag conf: human TAAR1 antagonism, confirmed; shares compounds with TAAR1 antagonist; TAAR1-expressing cells, fluorescence antagonist read-out; inhibition, % at 3 µM; 40% of 2,400 active; in the data active means inhibition above about 49%;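 further: CHO-Ga16 host cells challenged with agonist PEA near its EC80; 0% = agonist at EC80 plus vehicle and 100% = vehicle with no agonist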
# Ga16 nonsel ag: nonselective Ga16 agonism, counter-screen. shares compounds with TAAR1 antagonist. Ga16-expressing cells, calcium fluorescence, agonist counterscreen. activation, % at 3 µM. 18% of 2,400 active. AID 651953; in the data active means activation above about 12%;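 further: 0% = vehicle wells and 100% = saturating stimulus response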
# TAAR1 ag count: counter-screen for human TAAR1 antagonists: TAAR1 agonists; shares compounds with TAAR1 antagonist; hTAAR1 cell line, fluorescence activation, agonist mode; activation, % at 3 µM; 2% of 2,400 active; in the data active means activation above about 37%;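 further: CHO cells stably expressing TAAR1 with calcium dye readout; 0% = DMSO vehicle and 100% = full agonist response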
# The depositor's hits bear a star; x = not tested or not shown.
SMILES,DAGLB inhibitor,MPTP block,TAAR1 agonist,GPR7 antag,TAAR1 antagonist,nonsel antag count,TAAR1 antag conf,Ga16 nonsel ag,TAAR1 ag count
O=C(NCc1cccc(F)c1)c1[nH]c(C(F)(F)F)nc1-c1ccccc1,x,1,6,x,2,x,x,x,x
COc1ccc(-n2cc(-c3ccccc3)c3c(NN4CCOCC4)ncnc32)cc1,2,-2,15,-11,56*,25*,40,11,14
O=C(Cc1c[nH]c2ccccc12)Nc1ccc(Nc2cccnc2)c(-c2ccc(-c3ccccc3)cc2F)c1,x,x,7,x,58*,33*,46,5,8
CC(C)(C)NC(=O)COC(=O)c1c2c(nc3ccccc13)CCC2,4,1,8,-9,60*,27*,41,7,6
O=C1NC(c2cccc(C(F)(F)F)c2)c2c(-c3ccccc3)n[nH]c21 (centres undefined),x,x,0,x,9,x,x,x,x
COC(=O)c1c(C)[nH]c(C(=O)OC(C)C(=O)NC2CCCCC2C)c1C (centres undefined),-4,0,5,x,-21,x,x,x,x
COc1cc(C#Cc2c(-c3cncn3C)n(C)c3ccc(-c4cnc(OC)nc4)cc23)cc(OC)c1,-1,2,8,x,73*,35*,52*,5,0
COC(=O)C1=C(C)N(C)C(=NCc2cccc(C(F)(F)F)c2)NC1c1ccc(Cl)cc1 (centres undefined),x,x,22,x,47,x,x,x,x
COc1ccc(NC(=O)c2cc(-c3ccc(C)o3)nc3ccccc23)c(OC)c1,x,3,7,x,75*,33*,46,9,6
COC(=O)[C@@H](NC(=O)NCc1cccs1)C(C)C,1,-1,10,-1,3,x,x,x,x
CC(C)(C)c1ccc(OCc2ccc(C(=O)N/N=C/c3ccc([N+](=O)[O-])cc3)o2)cc1,-1,1,13,-4,53*,31*,44,5,8
CC1=C(C)CC(C(=O)NCc2ccccc2F)C(C(=O)O)C1 (centres undefined),2,-1,4,-4,0,x,x,x,x
CCN1CCN(c2oc(COc3ccc(-c4ccccc4)cc3)nc2C#N)CC1,0,-4,15,12,28,x,x,x,x
C=CCNC(=O)/C(=C\C=C\c1ccccc1)NC(=O)c1ccccc1Cl,-1,0,13,-11,62*,25*,36,6,7
COCCOC(=O)c1c(C)oc2ccc(OC(=O)c3c(OC)cccc3OC)cc12,-9,3,10,-3,51*,32*,43,6,5
CCN(CC)S(=O)(=O)c1cc(OC)c(Cl)cc1Cl,-6,-1,-2,17,-10,x,x,x,x
CCOc1ccc2ncc(S(=O)(=O)c3ccccc3)c(N3CCC4(CC3)OCCO4)c2c1,x,x,4,-5,49*,13,42,3,3
CCOC(=O)CNC(=O)N1C[C@H]2CON(C)[C@H]2C[C@H]1c1ccccc1Br,2,-2,3,x,-3,x,x,x,x
Cc1ccc2nc(-c3ccc(NC(=O)CSc4nc(N)cc(=O)[nH]4)cc3)sc2c1,1,8,0,-13,103*,11,0,2,3
C#CCn1c2ccccc2c(=O)n1CCOc1ccccc1OC,x,-2,0,x,-6,x,x,x,x
O=C1C(=Cc2cccs2)C(=O)c2ccccc21,4,-1,-3,-5,104*,4,0,-1,4
CCOC(=O)c1[nH]c2ccc(OC)cc2c1NC(=O)CN1CCc2ccccc2C1,-1,-1,17,-12,60*,23*,51*,11,23
CCOC(=O)c1c(C)[nH]c(C(=O)/C(C#N)=C/c2ccc(OC)c(OC)c2)c1C,11,10,8,-11,-27,x,x,x,x
CCc1ccc(NC(=S)N(Cc2cccc(Br)c2)CC2CCC(C(=O)O)CC2)cc1 (centres undefined),-3,-1,8,-12,61*,12,27,5,23
Cc1cccc(COC[C@H](CC(C)C)N2CCN(C(=O)c3ccc(C(C)(C)C)cc3)CCC2=O)c1,x,-1,3,x,63*,30*,52*,4,10
SMILES,DAGLB inhibitor,MPTP block,TAAR1 agonist,GPR7 antag,TAAR1 antagonist,nonsel antag count,TAAR1 antag conf,Ga16 nonsel ag,TAAR1 ag count
O=C(NCc1ccc(F)cc1)c1cc(C2CCCN(C(=O)CCCc3ccccc3)C2)on1 (centres undefined),x,-1,-1,x,-11,x,x,x,x
CN1C[C@@H](CO)O[C@@H](n2cnc3c(N4CCOCC4)ncnc32)C1,x,0,1,x,-15,x,x,x,x
COc1cccc2cc(CC(=O)c3cc(C)ccc3C)c(=O)oc12,-7,0,10,-5,58*,29*,49*,6,4
COc1ccc(NC(=O)CN(c2ccc(OC)cc2)S(=O)(=O)c2ccc(OC)c(OC)c2)cc1,-3,-1,18,-2,51*,23*,34,6,3
Cc1csc(NC(=O)c2cc3c(s2)-c2ccccc2OC3)n1,-5,3,1,-7,17,x,x,x,x
O=C(CN1c2ccccc2Sc2ccccc21)NNC(=O)Nc1cccc(Cl)c1,2,38,1,-10,58*,13,37,0,2
COc1ccc(NC(=O)Nc2cccc3ccccc23)c(OC)c1,-2,0,24,-6,59*,18,42,3,4
Cc1cc(F)ccc1NCc1ccccc1[N+](=O)[O-],x,-1,3,-3,15,x,x,x,x
N#Cc1c(-c2cccc(Br)c2)cc(-c2cccnc2)nc1N,-2,-1,5,-10,56*,21,38,7,11
CCOC(=O)C1=C(C)Nc2ccccc2N=C1NC(=O)c1oc2ccccc2c1COC,-6,0,14,x,70*,30*,46,6,7
